Results published in ChEMBL document CHEMBL4152192, “Synthesis and anticancer activity evaluation of novel azacalix[2]arene[2]pyrimidines” (Eur J Med Chem, 2018).
pIC50: −log10 of the molar value. The source made the active and inactive calls. The calls are words filed in the database; no cut-off is given here.

Key:
A549 = assay: Antiproliferative activity against human A549 cells after 72 hrs by CCK-8 assay; format: functional, cell-based; conditions: A549, 72 h
In short: (§1)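 Cells seeded at 5 × 10³/well; A549, MCF7 and SH-SY5Y grown in DMEM, CNE and L-02 in RPMI-1640 (10% FBS, pen/strep, 37 °C, 5% CO₂). Compounds in DMSO, diluted in medium; 72 h exposure versus DMSO vehicle. CCK-8 absorbance read at 450 nm; viability taken as treated/control absorbance, IC₅₀ from curve fit. Triplicate wells, three independent experiments.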

MCF7 [1] = assay: Antiproliferative activity against human MCF7 cells after 72 hrs by CCK-8 assay; format: functional, cell-based; conditions: MCF7, 72 h; in short: as §1
SH-SY5Y = assay: Antiproliferative activity against human SH-SY5Y cells after 72 hrs by CCK-8 assay; format: functional, cell-based; in short: as §1
CNE = assay: Antiproliferative activity against human CNE cells after 72 hrs by CCK-8 assay; format: functional, cell-based; in short: as §1
L02 = assay: Antiproliferative activity against human L02 cells after 72 hrs by CCK-8 assay; format: cell-based; conditions: L02, 72 h; in short: as §1
MCF7 [2] = assay: Cell cycle arrest in human MCF7 cells assessed as accumulation of cells G1 phase at 0.3 uM after 24 hrs by propidium iodide/RNase A staining-based flow cytometric analysis (reference value: 60.6%); format: functional
MCF7 [3] = assay: Cell cycle arrest in human MCF7 cells assessed as accumulation of cells S phase at 0.3 uM after 24 hrs by propidium iodide/RNase A staining-based flow cytometric analysis (reference value: 6.75%); format: functional
MCF7 [4] = assay: Cell cycle arrest in human MCF7 cells assessed as accumulation of cells G2 phase at 0.3 uM after 24 hrs by propidium iodide/RNase A staining-based flow cytometric analysis (reference value: 35.08%); format: functional
MCF7 [5] = assay: Cell cycle arrest in human MCF7 cells assessed as accumulation of cells G1 phase at 0.6 uM after 24 hrs by propidium iodide/RNase A staining-based flow cytometric analysis (reference value: 60.6%); format: functional
MCF7 [6] = assay: Cell cycle arrest in human MCF7 cells assessed as accumulation of cells S phase at 0.6 uM after 24 hrs by propidium iodide/RNase A staining-based flow cytometric analysis (reference value: 6.75%); format: functional
MCF7 [7] = assay: Cell cycle arrest in human MCF7 cells assessed as accumulation of cells G2 phase at 0.6 uM after 24 hrs by propidium iodide/RNase A staining-based flow cytometric analysis (reference value: 35.08%); format: functional
MCF7 [8] = assay: Cell cycle arrest in human MCF7 cells assessed as accumulation of cells G1 phase at 1.2 uM after 24 hrs by propidium iodide/RNase A staining-based flow cytometric analysis (reference value: 60.6%); format: functional
MCF7 [9] = assay: Cell cycle arrest in human MCF7 cells assessed as accumulation of cells S phase at 1.2 uM after 24 hrs by propidium iodide/RNase A staining-based flow cytometric analysis (reference value: 6.75%); format: functional
MCF7 [10] = assay: Cell cycle arrest in human MCF7 cells assessed as accumulation of cells G2 phase at 1.2 uM after 24 hrs by propidium iodide/RNase A staining-based flow cytometric analysis (reference value: 35.08%); format: functional
MCF7 [11] = assay: Cell cycle arrest in human MCF7 cells assessed as accumulation of cells S phase after 24 hrs by propidium iodide/RNase A staining-based flow cytometric analysis; format: functional
MCF7 [12] = assay: Induction of apoptosis in human MCF7 cells assessed as improved staining brightness at 0.3 to 1.2 uM after 24 hrs by Hoechst 33342 staining-based fluorescence microscopic analysis; format: functional, cell-based
In short: (§2)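 MCF7 exposed to 0.3, 0.6 or 1.2 µM for 24 h, then stained with 5 µg/mL Hoechst 33342 for 20 min at 37 °C under 5% CO₂. Nuclear morphology (brightness, chromatin condensation, fragmentation) examined by fluorescence microscopy at ×100.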

MCF7 [13] = assay: Induction of apoptosis in human MCF7 cells assessed as nuclear condensation at 0.3 to 1.2 uM after 24 hrs by Hoechst 33342 staining-based fluorescence microscopic analysis; format: functional, cell-based; in short: as §2
MCF7 [14] = assay: Induction of apoptosis in human MCF7 cells assessed as nuclear fragmentation at 0.3 to 1.2 uM after 24 hrs by Hoechst 33342 staining-based fluorescence microscopic analysis; format: functional, cell-based; in short: as §2
MCF7 [15] = assay: Induction of apoptosis in human MCF7 cells assessed as viable cells at 0.3 uM after 24 hrs by Annexin V-FITC/propidium iodide staining-based flow cytometric analysis (reference value: 97.5%); format: functional; conditions: MCF7, 24 h, read-out: Activity
MCF7 [16] = assay: Induction of apoptosis in human MCF7 cells assessed as early apoptotic cells at 0.3 uM after 24 hrs by Annexin V-FITC/propidium iodide staining-based flow cytometric analysis (reference value: 0.816%); format: functional
MCF7 [17] = assay: Induction of apoptosis in human MCF7 cells assessed as late apoptotic cells at 0.3 uM after 24 hrs by Annexin V-FITC/propidium iodide staining-based flow cytometric analysis (reference value: 1.22%); format: functional
MCF7 [18] = assay: Induction of apoptosis in human MCF7 cells assessed as viable cells at 0.6 uM after 24 hrs by Annexin V-FITC/propidium iodide staining-based flow cytometric analysis (reference value: 97.5%); format: functional; conditions: MCF7, 24 h, read-out: Activity
MCF7 [19] = assay: Induction of apoptosis in human MCF7 cells assessed as necrotic cells at 0.3 uM after 24 hrs by Annexin V-FITC/propidium iodide staining-based flow cytometric analysis (reference value: 0.426%); format: functional
MCF7 [20] = assay: Induction of apoptosis in human MCF7 cells assessed as early apoptotic cells at 0.6 uM after 24 hrs by Annexin V-FITC/propidium iodide staining-based flow cytometric analysis (reference value: 0.816%); format: functional
MCF7 [21] = assay: Induction of apoptosis in human MCF7 cells assessed as late apoptotic cells at 0.6 uM after 24 hrs by Annexin V-FITC/propidium iodide staining-based flow cytometric analysis (reference value: 1.22%); format: functional
MCF7 [22] = assay: Induction of apoptosis in human MCF7 cells assessed as necrotic cells at 0.6 uM after 24 hrs by Annexin V-FITC/propidium iodide staining-based flow cytometric analysis (reference value: 0.426%); format: functional
MCF7 [23] = assay: Induction of apoptosis in human MCF7 cells assessed as viable cells at 1.2 uM after 24 hrs by Annexin V-FITC/propidium iodide staining-based flow cytometric analysis (reference value: 97.5%); format: functional; conditions: MCF7, 24 h, read-out: Activity
MCF7 [24] = assay: Induction of apoptosis in human MCF7 cells assessed as early apoptotic cells at 1.2 uM after 24 hrs by Annexin V-FITC/propidium iodide staining-based flow cytometric analysis (reference value: 0.816%); format: functional
MCF7 [25] = assay: Induction of apoptosis in human MCF7 cells assessed as late apoptotic cells at 1.2 uM after 24 hrs by Annexin V-FITC/propidium iodide staining-based flow cytometric analysis (reference value: 1.22%); format: functional
MCF7 [26] = assay: Induction of apoptosis in human MCF7 cells assessed as necrotic cells at 1.2 uM after 24 hrs by Annexin V-FITC/propidium iodide staining-based flow cytometric analysis (reference value: 0.426%); format: functional
MCF7 [27] = assay: Induction of apoptosis in human MCF7 cells assessed as increase in caspase3 activation at 0.3 to 1.2 uM after 72 hrs by Western blot analysis; format: functional, cell-based
In short: (§3)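 MCF7 exposed to 0.3, 0.6 or 1.2 µM for 72 h. Total protein (30 µg, BCA-quantified) run on SDS-PAGE and transferred to PVDF. Membranes blocked in 5% milk/TBS-0.05% Tween 20 for 2 h at room temperature, probed overnight at 4 °C with anti-cleaved caspase-3, caspase-9 and β-actin (loading control), then HRP anti-rabbit IgG; ECL detection.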

MCF7 [28] = assay: Induction of apoptosis in human MCF7 cells assessed as increase in caspase9 activation at 0.3 to 1.2 uM after 72 hrs by Western blot analysis; format: functional, cell-based; in short: as §3

c1cc2nc(n1)Nc1cc(cc(N3CCCC3)c1)Nc1ccnc(n1)Nc1cc(cc(N3CCCC3)c1)N2
pIC50 (A549): 6.03
pIC50 (MCF7 [1]): 6.24
pIC50 (SH-SY5Y): 5.74
pIC50 (CNE): 4.33
pIC50 (L02): 4.59
Activity (MCF7 [2]): 55.71%
Activity (MCF7 [3]): 11.54%
Activity (MCF7 [4]): 34.8%
Activity (MCF7 [5]): 56.54%
Activity (MCF7 [6]): 17.49%
Activity (MCF7 [7]): 25.13%
Activity (MCF7 [8]): 52.9%
Activity (MCF7 [9]): 38.08%
Activity (MCF7 [10]): 7.88%
Activity (MCF7 [11]): Dose-dependent effect
Activity (MCF7 [12]): Active
Activity (MCF7 [13]): Active
Activity (MCF7 [14]): Active
viability at 0.3 µM (MCF7 [15]): 92.7%
Activity (MCF7 [16]): 5.76%
Activity (MCF7 [17]): 1.35%
viability at 0.6 µM (MCF7 [18]): 73.8%
Activity (MCF7 [19]): 0.148%
Activity (MCF7 [20]): 23.2%
Activity (MCF7 [21]): 2.86%
Activity (MCF7 [22]): 0.197%
viability at 1.2 µM (MCF7 [23]): 69.1%
Activity (MCF7 [24]): 26.6%
Activity (MCF7 [25]): 4.2%
Activity (MCF7 [26]): 0.232%
Activity (MCF7 [27]): Active
Activity (MCF7 [28]): Active
